What was measured:
[1] = target: Potassium voltage-gated channel subfamily A member 3 (Mus musculus, UniProt P16390); experiment: Effect on blockade of mouse Kv1.3 channel expressed in L929 cells; assay type: functional, cell-based
How it was run: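 Whole-cell patch clamp on L929 cells stably expressing mouse Kv1.3, holding potential -80 mV. Bath: Ringer (160 mM NaCl, 4.5 mM KCl, 2 mM CaCl2, 1 mM MgCl2, 10 mM HEPES, pH 7.4). Pipette: 134 mM KF, 2 mM MgCl2, 10 mM HEPES, 10 mM EGTA, pH 7.2. Current elicited by 500-ms pulses to 40 mV every 45 s. Series resistance compensation of 60-80% applied above 2 nA.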

[2] = target: Potassium voltage-gated channel subfamily A member 1 (Homo sapiens, UniProt Q09470); experiment: Effect on blockade of Kv1.1 channel; assay type: functional
Chain of Potassium voltage-gated channel subfamily A member 1 (Q09470 whole entry): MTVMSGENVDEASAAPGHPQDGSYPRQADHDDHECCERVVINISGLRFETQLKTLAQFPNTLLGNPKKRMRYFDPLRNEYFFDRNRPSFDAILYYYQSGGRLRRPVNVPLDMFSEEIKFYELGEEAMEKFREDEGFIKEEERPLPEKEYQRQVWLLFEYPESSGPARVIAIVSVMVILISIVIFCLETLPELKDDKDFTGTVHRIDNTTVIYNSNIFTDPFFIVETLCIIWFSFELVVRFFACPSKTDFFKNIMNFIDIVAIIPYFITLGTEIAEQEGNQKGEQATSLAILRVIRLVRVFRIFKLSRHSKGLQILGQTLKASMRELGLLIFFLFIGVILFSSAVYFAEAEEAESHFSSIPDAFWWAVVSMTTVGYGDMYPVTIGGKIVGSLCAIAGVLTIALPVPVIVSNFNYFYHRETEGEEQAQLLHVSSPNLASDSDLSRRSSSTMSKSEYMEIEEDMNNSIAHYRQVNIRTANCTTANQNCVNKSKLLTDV
How it was run: (§1)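 Whole-cell patch clamp with a holding potential of -80 mV on cell lines stably expressing Kv1.1, Kv1.2, Kv1.4 or Kv1.5. Recording followed previously described methods. EC50 came from a Hill equation fit to the reduction of area under the current curve.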

[3] = target: Potassium voltage-gated channel subfamily A member 2 (Homo sapiens, UniProt P16389); experiment: Effect on blockade of Kv1.2 channel; assay type: functional; how it was run: as §1
Chain of Potassium voltage-gated channel subfamily A member 2 (P16389 whole entry): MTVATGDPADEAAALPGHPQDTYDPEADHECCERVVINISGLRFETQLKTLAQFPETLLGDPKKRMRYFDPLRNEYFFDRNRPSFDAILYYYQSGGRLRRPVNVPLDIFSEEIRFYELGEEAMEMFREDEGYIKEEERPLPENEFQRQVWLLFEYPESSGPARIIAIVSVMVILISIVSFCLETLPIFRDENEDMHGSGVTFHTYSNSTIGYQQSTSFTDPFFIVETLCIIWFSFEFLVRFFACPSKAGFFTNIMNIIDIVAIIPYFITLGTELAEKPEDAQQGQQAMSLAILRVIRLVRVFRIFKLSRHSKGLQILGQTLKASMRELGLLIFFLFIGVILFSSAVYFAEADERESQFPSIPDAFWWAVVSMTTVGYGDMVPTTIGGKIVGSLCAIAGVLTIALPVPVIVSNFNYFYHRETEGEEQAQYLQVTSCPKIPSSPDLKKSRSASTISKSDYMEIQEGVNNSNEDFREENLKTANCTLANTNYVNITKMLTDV

[4] = target: Potassium voltage-gated channel subfamily A member 4 (Homo sapiens, UniProt P22459); experiment: Effect on blockade of Kv1.4 channel; assay type: functional; how it was run: as §1
Chain of Potassium voltage-gated channel subfamily A member 4 (P22459 whole entry): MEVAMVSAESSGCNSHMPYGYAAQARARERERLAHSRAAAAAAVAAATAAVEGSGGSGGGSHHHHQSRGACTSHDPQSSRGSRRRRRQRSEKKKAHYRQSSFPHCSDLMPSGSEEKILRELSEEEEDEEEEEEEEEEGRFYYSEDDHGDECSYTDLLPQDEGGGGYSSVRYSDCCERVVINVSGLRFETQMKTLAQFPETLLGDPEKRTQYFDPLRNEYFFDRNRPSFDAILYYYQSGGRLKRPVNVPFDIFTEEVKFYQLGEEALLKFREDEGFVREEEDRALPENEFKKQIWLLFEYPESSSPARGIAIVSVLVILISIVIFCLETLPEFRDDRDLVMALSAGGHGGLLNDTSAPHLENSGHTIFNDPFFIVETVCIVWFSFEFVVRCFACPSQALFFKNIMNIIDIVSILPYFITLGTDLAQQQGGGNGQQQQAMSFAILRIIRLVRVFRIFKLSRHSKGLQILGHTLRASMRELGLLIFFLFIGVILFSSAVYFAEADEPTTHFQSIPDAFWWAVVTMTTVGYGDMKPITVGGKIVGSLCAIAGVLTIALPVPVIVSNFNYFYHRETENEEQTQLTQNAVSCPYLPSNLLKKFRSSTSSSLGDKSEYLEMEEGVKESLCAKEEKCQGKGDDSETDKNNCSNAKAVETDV

[5] = target: Potassium voltage-gated channel subfamily A member 5 (Homo sapiens, UniProt P22460); experiment: Effect on blockade of Kv1.5 channel; assay type: functional; how it was run: as §1
Chain of Potassium voltage-gated channel subfamily A member 5 (P22460 whole entry): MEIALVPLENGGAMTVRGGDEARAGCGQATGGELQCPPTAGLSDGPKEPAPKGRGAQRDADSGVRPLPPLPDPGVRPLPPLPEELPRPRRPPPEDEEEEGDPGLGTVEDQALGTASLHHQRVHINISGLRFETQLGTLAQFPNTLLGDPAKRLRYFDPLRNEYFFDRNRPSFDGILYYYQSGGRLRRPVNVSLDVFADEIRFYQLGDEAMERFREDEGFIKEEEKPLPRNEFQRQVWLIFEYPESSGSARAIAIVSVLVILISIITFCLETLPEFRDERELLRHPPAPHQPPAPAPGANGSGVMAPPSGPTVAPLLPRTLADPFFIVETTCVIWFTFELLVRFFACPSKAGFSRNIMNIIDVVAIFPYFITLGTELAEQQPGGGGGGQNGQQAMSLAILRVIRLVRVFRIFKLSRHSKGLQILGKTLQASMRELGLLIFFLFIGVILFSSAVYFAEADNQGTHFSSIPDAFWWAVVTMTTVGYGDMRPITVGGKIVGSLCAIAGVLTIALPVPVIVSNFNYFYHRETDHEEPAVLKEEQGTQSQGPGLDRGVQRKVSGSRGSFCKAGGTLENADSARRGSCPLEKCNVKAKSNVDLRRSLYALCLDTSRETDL

[6] = target: Voltage-gated inwardly rectifying potassium channel KCNH2 (Homo sapiens, UniProt Q12809); experiment: Effect on blockade of Kv11.1 channel; assay type: functional
Chain of Voltage-gated inwardly rectifying potassium channel KCNH2 (Q12809 whole entry): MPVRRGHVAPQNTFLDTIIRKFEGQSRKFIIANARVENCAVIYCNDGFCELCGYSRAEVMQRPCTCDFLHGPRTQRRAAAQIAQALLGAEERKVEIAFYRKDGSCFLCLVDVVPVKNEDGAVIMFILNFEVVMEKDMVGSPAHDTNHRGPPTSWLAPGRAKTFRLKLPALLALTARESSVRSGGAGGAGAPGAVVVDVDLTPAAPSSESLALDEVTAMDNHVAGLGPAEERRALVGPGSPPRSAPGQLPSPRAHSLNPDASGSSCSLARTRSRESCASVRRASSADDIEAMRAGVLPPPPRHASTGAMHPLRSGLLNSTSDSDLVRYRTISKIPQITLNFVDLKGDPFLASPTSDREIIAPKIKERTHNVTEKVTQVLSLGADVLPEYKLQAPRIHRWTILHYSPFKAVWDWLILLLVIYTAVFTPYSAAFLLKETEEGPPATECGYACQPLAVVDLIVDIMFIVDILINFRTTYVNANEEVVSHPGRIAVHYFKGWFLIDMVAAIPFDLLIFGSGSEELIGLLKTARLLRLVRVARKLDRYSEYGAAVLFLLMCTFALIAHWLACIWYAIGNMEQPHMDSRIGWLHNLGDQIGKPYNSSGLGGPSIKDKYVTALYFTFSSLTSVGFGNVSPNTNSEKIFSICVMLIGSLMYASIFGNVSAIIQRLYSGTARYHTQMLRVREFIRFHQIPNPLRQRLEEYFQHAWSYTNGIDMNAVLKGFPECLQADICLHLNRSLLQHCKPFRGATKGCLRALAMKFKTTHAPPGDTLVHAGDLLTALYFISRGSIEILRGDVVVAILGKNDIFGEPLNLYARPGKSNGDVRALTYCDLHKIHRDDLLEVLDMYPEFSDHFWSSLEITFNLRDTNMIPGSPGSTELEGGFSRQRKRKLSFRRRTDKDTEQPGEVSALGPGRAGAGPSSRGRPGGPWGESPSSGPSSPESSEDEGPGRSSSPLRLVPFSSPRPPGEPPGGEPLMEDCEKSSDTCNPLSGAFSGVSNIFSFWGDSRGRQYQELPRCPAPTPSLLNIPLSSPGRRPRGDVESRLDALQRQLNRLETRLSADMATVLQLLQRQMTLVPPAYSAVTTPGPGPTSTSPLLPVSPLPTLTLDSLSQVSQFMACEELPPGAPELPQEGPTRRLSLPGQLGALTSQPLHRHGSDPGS

T-cell = experiment: Inhibition of anti-CD3 antibody stimulated human T cell proliferation; assay type: functional, cell-based
How it was run: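 Human PBMCs were isolated from healthy donors by density gradient and plated at 2 × 10^5 cells/well in RPMI 1640 with 10% FCS. Cells were preincubated with compound for 30 min, then stimulated with 5 ng/mL anti-CD3 for 48 h. [3H]-thymidine (1 µCi/well) was added for the last 6 h. Done in triplicate and normalized to maximal control incorporation.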

Chain of Potassium voltage-gated channel subfamily A member 3 (P16390 whole entry): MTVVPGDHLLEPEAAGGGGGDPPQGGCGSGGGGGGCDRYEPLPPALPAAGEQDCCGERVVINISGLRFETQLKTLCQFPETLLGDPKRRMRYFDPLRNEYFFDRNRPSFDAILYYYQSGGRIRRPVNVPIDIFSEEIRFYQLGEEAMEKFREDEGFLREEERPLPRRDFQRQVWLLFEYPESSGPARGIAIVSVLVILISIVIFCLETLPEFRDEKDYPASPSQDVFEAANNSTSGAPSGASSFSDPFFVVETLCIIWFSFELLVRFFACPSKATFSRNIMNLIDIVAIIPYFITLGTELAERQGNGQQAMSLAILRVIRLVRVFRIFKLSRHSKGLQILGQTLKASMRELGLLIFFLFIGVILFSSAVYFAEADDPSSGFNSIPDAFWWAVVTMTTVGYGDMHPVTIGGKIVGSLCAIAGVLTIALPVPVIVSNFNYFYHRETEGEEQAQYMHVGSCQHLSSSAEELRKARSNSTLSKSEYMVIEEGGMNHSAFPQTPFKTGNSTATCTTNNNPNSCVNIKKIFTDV

| Structure (SMILES) | EC50 [1] [µM] | further results |
| --- | --- | --- |
| COc1c(O)c(C(C)=O)c(OCc2cccc([N+](=O)[O-])c2)c2ccoc12 | 1.4 | – |
| COc1c(O)c(C(C)=O)c(OCc2cccc(C)c2)c2ccoc12 | 1 | – |
| COc1c(C(C)=O)c(O)c(OCc2ccc(OC(F)(F)F)cc2)c2occc12 | 0.6 | – |
| COc1c(O)c(C(C)=O)c(OCc2ccc(Cl)cc2)c2ccoc12 | 0.48 | EC50 [2]: 1.7 µM; EC50 [3]: 2.5 µM; EC50 [4]: 4.8 µM; EC50 [5]: 0.7 µM; EC50 [6]: 5 µM; EC50 (T-cell): 2.5 µM |
| CCCCCOc1c(C(C)=O)c(O)c(OC)c2occc12 | 4 | – |
| COc1c(C(C)=O)c(O)c(OCc2ccccc2-c2ccccc2)c2occc12 | 1.1 | – |
| COc1c(C(C)=O)c(O)c(OCc2cccc(OC(F)(F)F)c2)c2occc12 | 0.45 | – |
| CCOc1c(O)c(C(C)=O)c(OC)c2ccoc12 | 10 | – |
| COc1c(C(C)=O)c(O)c(OCc2ccccc2F)c2occc12 | 2.5 | – |
| COc1c(O)c(C(C)=O)c(OCc2cccc(C(=O)O)c2)c2ccoc12 | > 10 | – |
| COc1c(C(C)=O)c(O)c(OC)c2occc12 | 45 | – |
| COc1c(O)c(C(C)=O)c(OCc2ccc(-c3ccccc3)cc2)c2ccoc12 | 0.9 | – |
| COc1c(C(C)=O)c(O)c(OCc2cccc(C)c2)c2occc12 | 1.2 | – |
| COc1c(C(C)=O)c(O)c(OCc2ccc(Br)cc2)c2occc12 | 0.4 | EC50 [2]: 1.2 µM; EC50 [3]: 1.4 µM; EC50 [4]: 4.3 µM; EC50 [5]: 0.9 µM; EC50 (T-cell): 2.5 µM |
| COc1c(C(C)=O)c(O)c(OCc2cccc(F)c2)c2occc12 | 0.75 | – |
| COc1c(O)c(C(C)=O)c(OCc2ccc(OC(F)(F)F)cc2)c2ccoc12 | 1.8 | – |
| COc1c(O)c(C(C)=O)c(OCc2cccc3ccccc23)c2ccoc12 | 8 | – |
| COc1c(O)c(C(C)=O)c(OCc2cccc(Cl)c2)c2ccoc12 | 1.4 | – |
| CCOc1c(C(C)=O)c(OCCCCCCOc2c(C(C)=O)c(OCC)c3ccoc3c2OC)c(OC)c2occc12 | 0.8 | – |
| COc1c(C(C)=O)c(O)c(OCc2ccc(OCc3ccccc3)cc2)c2occc12 | 6.3 | – |
| CC(=O)c1c(O)c(OCc2ccccc2)c2occc2c1OCc1ccccc1 | 1.2 | EC50 [2]: 7 µM; EC50 [3]: 10 µM; EC50 [4]: > 20 µM; EC50 [5]: 5 µM |
| CCOc1c(C(C)=O)c(O)c(OC)c2occc12 | 7 | – |
| CCOc1c(C(C)=O)c(O)c(OCC)c2occc12 | 6 | – |
| COc1c(C(C)=O)c(O)c(OCc2cccc(Cl)c2)c2occc12 | 0.6 | – |
| COc1c(C(C)=O)c(O)c(OCc2ccc(C(F)(F)F)cc2)c2occc12 | 0.42 | – |
| COc1c(O)c(C(C)=O)c(OCc2ccc(Br)cc2)c2ccoc12 | 0.5 | – |
| COc1c(C(C)=O)c(O)c(OCc2ccc(F)cc2)c2occc12 | 0.7 | – |

More lines, in order of falling EC50 [1], values ahead:

| EC50 [1] [µM] | Structure (SMILES) | further results |
| --- | --- | --- |
| 8.8 | COc1c(O)c(C(C)=O)c(OCc2ccc(OCc3ccccc3)cc2)c2ccoc12 | – |
| 8 | CCCOc1c(O)c(C(C)=O)c(OC)c2ccoc12 | – |
| 5.8 | COc1c(C(C)=O)c(O)c(OCc2ccc(C(C)(C)C)cc2)c2occc12 | – |
| 5 | COc1c(O)c(C(C)=O)c(OCc2ccc3ccccc3c2)c2ccoc12 | – |
| 5 | CCCOc1c(C(C)=O)c(O)c(OC)c2occc12 | – |
| 5 | COc1c(C(C)=O)c(O)c(OCc2ccc3ccccc3c2)c2occc12 | – |
| 3 | CCCCCOc1c(O)c(C(C)=O)c(OC)c2ccoc12 | – |
| 2.5 | CCOc1c(C(=O)/C=C/c2cccc(O)c2)c(O)c(OC)c2occc12 | – |
| 2.5 | COc1c(O)c(C(C)=O)c(OCc2ccccc2)c2ccoc12 | – |
| 2 | COc1c(O)c(C(C)=O)c(OCc2ccccc2C)c2ccoc12 | – |
| 2 | COc1c(O)c(C(C)=O)c(OCc2ccccc2-c2ccccc2)c2ccoc12 | – |
| 1.9 | COc1c(C(C)=O)c(O)c(OCc2ccccc2C)c2occc12 | – |
| 1.7 | COc1c(O)c(C(C)=O)c(OCc2ccccc2F)c2ccoc12 | – |
| 1.5 | COc1ccc(COc2c(C(C)=O)c(O)c(OC)c3occc23)cc1 | – |
| 1.5 | COc1c(O)c(C(C)=O)c(OCc2ccc(C(C)(C)C)cc2)c2ccoc12 | – |
| 1.2 | COc1c(O)c(C(C)=O)c(OCc2cccc(F)c2)c2ccoc12 | – |
| 1.2 | COc1c(O)c(C(C)=O)c(OCc2ccccc2Cl)c2ccoc12 | – |
| 1.2 | COc1c(C(C)=O)c(O)c(OCc2ccc(-c3ccccc3)cc2)c2occc12 | – |
| 1.2 | COc1c(C(C)=O)c(O)c(OCc2ccccc2)c2occc12 | – |
| 1 | COc1c(O)c(C(C)=O)c(OCc2ccc(F)cc2)c2ccoc12 | – |
| 1 | COc1c(C(C)=O)c(O)c(OCc2ccc(C(C)C)cc2)c2occc12 | – |
| 0.7 | COc1c(C(C)=O)c(O)c(OCc2ccccc2Cl)c2occc12 | – |
| 0.7 | COc1c(O)c(C(C)=O)c(OCc2ccc(C(C)C)cc2)c2ccoc12 | – |
| 0.68 | COc1cccc(COc2c(C(C)=O)c(O)c(OC)c3occc23)c1 | – |
| 0.6 | COc1c(C(C)=O)c(O)c(OCc2cccc([N+](=O)[O-])c2)c2occc12 | – |
| 0.55 | COc1c(O)c(C(C)=O)c(OCc2cccc(OC(F)(F)F)c2)c2ccoc12 | – |
| 0.51 | COc1c(O)c(C(C)=O)c(OCc2ccc(C(F)(F)F)cc2)c2ccoc12 | – |
| 0.5 | COc1c(C(C)=O)c(O)c(OCc2ccc(C(=O)c3ccccc3)cc2)c2occc12 | – |
| 0.5 | COc1c(O)c(C(C)=O)c(OCc2ccc(C(=O)c3ccccc3)cc2)c2ccoc12 | – |
| 0.42 | COc1c(C(C)=O)c(O)c(OCc2ccc(Cl)cc2)c2occc12 | – |
